{"data": "Results from different studies", "target": "Amine oxidase [flavin-containing] B (MAOB, Homo sapiens, UniProt P27338)", "read-out": "enzyme activity", "mode": "inhibitor", "One construct used (P27338 1-520)": "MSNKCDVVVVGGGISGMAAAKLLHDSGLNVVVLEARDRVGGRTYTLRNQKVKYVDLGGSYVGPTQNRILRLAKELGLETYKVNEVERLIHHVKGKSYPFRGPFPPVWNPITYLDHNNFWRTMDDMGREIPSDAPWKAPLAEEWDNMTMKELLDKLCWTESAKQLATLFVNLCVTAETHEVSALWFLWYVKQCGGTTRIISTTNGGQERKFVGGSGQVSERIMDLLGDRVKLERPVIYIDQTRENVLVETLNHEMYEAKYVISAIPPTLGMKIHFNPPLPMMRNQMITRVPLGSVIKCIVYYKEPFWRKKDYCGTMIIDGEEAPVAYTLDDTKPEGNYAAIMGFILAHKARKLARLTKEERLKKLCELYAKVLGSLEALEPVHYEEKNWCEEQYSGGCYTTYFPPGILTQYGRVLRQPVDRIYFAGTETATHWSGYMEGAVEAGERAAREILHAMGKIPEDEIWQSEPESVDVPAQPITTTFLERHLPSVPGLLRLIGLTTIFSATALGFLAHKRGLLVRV", "note": "Each line is one published result; the experiments were not run side by side."}
{"Structure (SMILES)": "O=c1cc(-c2ccc(O)cc2)oc2c([C@@H]3O[C@H](CO)[C@@H](O)[C@H](O)[C@H]3O)c(O)c([C@@H]3O[C@H](CO)[C@@H](O)[C@H](O)[C@H]3O)c(O)c12", "IC50 [nM]": 43300}
{"Structure (SMILES)": "O=C(Nc1ccc([N+](=O)[O-])cc1Cl)c1cc2ccccc2o1", "IC50 [nM]": 123}
{"Structure (SMILES)": "C#CCOc1ccc(/C=C/C(=O)N2CCC(Cc3ccccc3)CC2)cc1OC", "test": "fluorescence", "IC50 [nM]": 320}
{"Structure (SMILES)": "O=C(Nc1ccc(OC(F)(F)F)cc1)c1cc(Cl)ccc1O", "IC50 [nM]": 128}
{"Structure (SMILES)": "COc1ccc(/C=C/C(=O)N2CCc3ccccc3C2)cc1OC", "test": "fluorescence", "IC50 [nM]": 730}
{"Structure (SMILES)": "c1ccc(Nc2nccc(-c3ccco3)n2)cc1", "test": "fluorescence", "IC50 [nM]": 510}
{"Structure (SMILES)": "O=c1cc(-c2ccc(O)cc2)oc2cc(O)c([C@@H]3O[C@H](CO)[C@@H](O)[C@H](O)[C@H]3O)c(O)c12", "IC50 [nM]": 23200}
{"Structure (SMILES)": "CCn1c(-c2nc3cc(C(=O)N4CCC[C@@H](N)C4)cc(OC)c3n2C)cc2cccnc21", "IC50 [nM]": 25100}
{"Structure (SMILES)": "O=c1[nH]c(-c2ccccc2)cnc1-c1ccccc1", "test": "fluorescence", "IC50 [nM]": 140}
{"Structure (SMILES)": "O=C(/C=C/c1ccc(O)cc1)c1ccc(O)cc1O", "IC50 [nM]": 510}
{"Structure (SMILES)": "CSc1ccc(CNc2nc3ccccc3n3cnnc23)cc1", "test": "fluorescence", "IC50 [nM]": 250}
{"Structure (SMILES)": "O=C1C[C@@H](c2cc(O)cc(O)c2)Oc2cc(O)ccc21", "IC50 [nM]": 12100}
{"Structure (SMILES)": "COc1cc(/C=C/C(=O)N2CCC(Cc3ccccc3)CC2)ccc1OCc1ccccc1", "test": "fluorescence", "IC50 [nM]": 3800}
{"Structure (SMILES)": "Cn1c(=O)[nH]c(=O)n2c(CC(=O)Nc3cccc4ccccc34)cnc12", "test": "fluorescence", "IC50 [nM]": 8700}
{"Structure (SMILES)": "C#CCOc1ccc(/C=C/C(=O)N2CCc3ccccc3C2)cc1OC", "test": "fluorescence", "IC50 [nM]": 540}
{"Structure (SMILES)": "c1ccc2[nH]c(-c3nc4ccccc4[nH]3)nc2c1", "test": "fluorescence", "IC50 [nM]": "> 30000"}
